This note sets out measurements from ChEMBL document CHEMBL1147666, “Fluorinated amphiphilic amino acid derivatives as antioxidant carriers: a new class of protective agents” (J Med Chem, 2006).

The test system of experiment [1] is Rotifers. The experiment can be described thus: Viability of rotifers against doxorubicin toxicity at 10 uM. Type of experiment: organism-based. The note with it: Rotifera; read-out: Activity. Put shortly:
(§1)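 Whole rotifers of defined, uniform age from one stock culture; standardized viability assay. Animals exposed 24 h to oxidotoxin (hydrogen peroxide or doxorubicin) at 200 µM together with antioxidant at 10 µM. Vehicle-only controls run in parallel. Read-out is % viable organisms, mean ± SEM, N = 10; ANOVA with Bonferroni t-test vs vehicle.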

Experiment [2] has as its system Mixed cortical cells. The experiment can be described thus: Inhibition of hydrogen peroxide-induced death of mixed cortical cells of E15 Sprague-Dawley rat embryo at 10 uM. Type of experiment: functional. The note with it: Mixed cortical cell. Put shortly:
(§2)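 Primary mixed cortical cultures from E15 Sprague-Dawley rat embryos, exposed 24 h to oxidotoxin (hydrogen peroxide, peroxynitrite or doxorubicin, 200 µM) plus antioxidant at 10 µM. Cell death measured by trypan blue absorbance at 590 nm. Reported as % inhibition of trypan blue absorbance versus vehicle, mean ± SEM, N = 10.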

The subject of experiment [3] is Mixed cortical cells. The experiment can be described thus: Inhibition of peroxynitrite-induced death of mixed cortical cells of E15 Sprague-Dawley rat embryo at 10 uM. The format is functional. The settings on record: Mixed cortical cell. The essentials:
as §2

Experiment [4] relates to Mixed cortical cells. The experiment can be described thus: Inhibition of doxorubicin-induced death of mixed cortical cells of E15 Sprague-Dawley rat embryo at 10 uM. Type of experiment: functional. The settings on record: Mixed cortical cell. The essentials: as §2
The test system of experiment [5] is Radical scavenging activity. The experiment can be described thus: Radical reducing potency by ABTS cation radical reduction assay per 30 mins at […]. The format is functional. The essentials:
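ABTS cation radical reduction assay (modified Re et al.). Assay ABTS•+ 105 µM, test compound 0.5 mM final. Started by adding the test agent. Read every minute at 420 nm for 30 min. DMSO vehicle controls at 2.5% final. Output is reduced ABTS•+ in nmol/30 min, mean ± SEM, N = 10.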

The subject of experiment [6] is Rotifers. The experiment can be described thus: Viability of rotifers against hydrogen peroxide toxicity at 10 uM. The note with it: Rotifera; read-out: Activity. The format is organism-based. Put shortly: as §1
Experiment [7] concerns Radical scavenging activity. The experiment can be described thus: Hydroxyl radical scavenging activity by ABTS competition assay per 30 mins at 1 umol/mL. The format is functional. Put shortly:
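Fenton-initiated ABTS cation radical formation in distilled water adjusted to pH 5.0. Mix: ABTS 1 mM and FeSO4 0.5 mM (stock), test compound 1 mM in DMSO, 10% final DMSO in vehicle controls. Started by adding H2O2 10 mM (stock). Read at 420 nm every minute for 30 min. Output is quenched ABTS•+ in nmol/30 min, mean ± SEM, N = 10.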

Molecules are shown by their SMILES.

Take `O=C(O)CCCCC1CCSS1` (stereo not drawn) [LIPOIC ACID, ALPHA]: the survival at 10 µM was 13.3% in the experiment with Rotifers [1] and 14.1% with Rotifers [6]. The inhibition (in general, the relative decrease from the control value, in per cent) at 10 µM with Mixed cortical cells [2] stood at 15.1%; in the experiment with Mixed cortical cells [3], 13.1%; in the experiment on Mixed cortical cells [4], 14.8%. In addition, the Activity in experiment [5] turned out to be 44.1 nM.

Take `Cc1c(C)c2c(c(C)c1O)CCC(C)(C(=O)O)O2` (configuration not stated) [TROLOX]: the survival at 10 µM in the experiment on Rotifers [1] turned out to be 13.1%; in the experiment with Rotifers [6], 13%. In addition, the figures for the inhibition at 10 µM in the experiment with Mixed cortical cells [2], in the experiment with Mixed cortical cells [3] and with Mixed cortical cells [4] were 22.2%, 16.8% and 15.5%, respectively. The Activity is 87.3 nM in experiment [7] and 93.4 nM in experiment [5].

As to `O=C(O)CCc1c[nH]c2ccccc12`, the survival at 10 µM with Rotifers [1] stood at 53.8%; in the experiment with Rotifers [6], 67.9%. Besides, the inhibition at 10 µM in the experiment on Mixed cortical cells [2] stood at 87.7%; in the experiment with Mixed cortical cells [3], 83.8%; in the experiment on Mixed cortical cells [4], 76.1%. In addition, the Activity worked out at 95.7 nM in experiment [7] and 96.5 nM in experiment [5].

In the case of `CC(C)(C)/[N+]([O-])=C/c1ccccc1`, the figures for the survival at 10 µM with Rotifers [1] and with Rotifers [6] were 18.7% and 25.6%, respectively. For the same molecule, the inhibition at 10 µM with Mixed cortical cells [2] amounted to 25%; with Mixed cortical cells [3] it was 20.6%; in the experiment with Mixed cortical cells [4], 24.2%. For the same molecule, the Activity came out at 18.2 nM in experiment [7] and 7.8 nM in experiment [5].
